High-throughput results as filed in PubChem.
An excerpt weighted towards active compounds, which were near 2.9% of everything screened.
SIRT5 inh – sirtuin-5 (human) deacylase inhibition; Purified SirT5, succinyl-peptide AMC, trypsin-coupled fluorescence; inhibition, % at 15 µM; hit rate 1.1% among 330,000; in the data active = inhibition above about 15%; inconclusive = no clear call, values can overlap the other calls
E-sel inducer – induces E-selectin expression in human endothelial cells; hit rate 0.37% among 260,000; activation, % at 7.58 µM; AID 686992; P16581; HUVEC E-selectin immunofluorescence imaging; normalized: neutral wells 0, TNF-alpha wells 100;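 active = mean E-selectin-positive cell signal at least 10% of the positive control, reached in at least 60% of replicates, without over 20% cell loss; inconclusive = no rule given, readout overlaps actives, possibly toxicity-flagged; inactive = the rest, including those meeting only one limit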
Target sequence (P16581 whole entry, looked up): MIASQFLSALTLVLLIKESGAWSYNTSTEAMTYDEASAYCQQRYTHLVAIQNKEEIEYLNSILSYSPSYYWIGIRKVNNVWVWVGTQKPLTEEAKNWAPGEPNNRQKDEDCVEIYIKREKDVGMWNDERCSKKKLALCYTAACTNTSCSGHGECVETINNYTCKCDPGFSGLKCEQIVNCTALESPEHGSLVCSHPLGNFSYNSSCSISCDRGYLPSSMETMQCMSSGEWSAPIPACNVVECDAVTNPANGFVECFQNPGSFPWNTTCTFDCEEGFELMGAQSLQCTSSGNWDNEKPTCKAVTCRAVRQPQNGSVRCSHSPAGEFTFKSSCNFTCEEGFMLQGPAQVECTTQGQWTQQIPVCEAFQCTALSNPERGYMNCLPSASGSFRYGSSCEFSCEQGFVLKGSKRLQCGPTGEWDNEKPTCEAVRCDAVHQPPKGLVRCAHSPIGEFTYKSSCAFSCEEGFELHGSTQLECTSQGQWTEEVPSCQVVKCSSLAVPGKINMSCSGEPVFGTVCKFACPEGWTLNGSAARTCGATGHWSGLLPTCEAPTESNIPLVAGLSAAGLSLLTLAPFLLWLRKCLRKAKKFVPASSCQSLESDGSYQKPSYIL
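Test system: HUVEC | Signal: Immunofluorescence imaging | Read-out: Percent E-selectin-positive cells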
DENV2 CPE – DENV2-induced cell death inhibition; hit rate 1.7% among 350,000; CPE inhibition, % at 9.99 µM; DENV2-infected cells, cytopathic effect rescue, plate reader; AID 651640; in the data active = CPE inhibition above about 20%, passing the limit was not always enough; inconclusive = no clear call, values can overlap the other calls; tested in BHK-21 cells
Hits are given with their value; - = inactive; ? = inconclusive; . = no result given.

SMILES	SIRT5 inh	E-sel inducer	DENV2 CPE
C[C@@H]1CCCCO[C@@H](CN(C)Cc2ccc(Cl)c(Cl)c2)[C@H](C)CN([C@@H](C)CO)C(=O)c2cc(NC(=O)c3ccccc3)ccc2O1	-	-	-
C[C@@H]1CN([C@H](C)CO)S(=O)(=O)c2ccc(-c3cncnc3)cc2O[C@H]1CN(C)C(=O)Cc1ccncc1	-	-	?
Cn1ncc2c(NCc3cccc(C(F)(F)F)c3)c(C(=O)O)cnc21	-	-	.
COc1cc(CN2CCCC(CCC(=O)NCc3ccc(C)o3)C2)cc2c1OCO2 (configuration not stated)	-	.	-
COc1cccc(-n2nnc3c(=O)n(CC(=O)NCC4CCCO4)cnc32)c1 (configuration not stated)	16	-	-
Nc1[nH]c(C(=O)c2ccc(Cl)cc2)c(-c2ccc(Br)cc2)c1C(=O)NCCc1c[nH]c2ccccc12	-	-	-
CC(C)C#Cc1ccc([C@H]2[C@@H](CO)N3CCCCN(C(=O)NC(C)C)C[C@H]23)cc1	.	-	.
C[C@H]1CN([C@@H](C)CO)C(=O)Cc2cc(NS(C)(=O)=O)ccc2O[C@H]1CN(C)S(=O)(=O)c1ccc(F)cc1	-	-	23
Cc1nc2c(=O)n(-c3cccc(C(F)(F)F)c3)nc(C)c2s1	-	.	-
Cc1ccc(S(=O)(=O)N(C)C[C@@H]2Oc3ccc(N(C)C)cc3C(=O)N([C@@H](C)CO)C[C@@H]2C)cc1	-	-	-
O=C(O)CC(c1ccc(OC2CCCC2)cc1)N1C(=O)c2ccccc2C1=O (configuration not stated)	-	.	-
C[C@H]1CN([C@@H](C)CO)C(=O)c2cccc(NC(=O)C3CCOCC3)c2O[C@H]1CN(C)CC1CCCCC1	-	-	44
CCCNC(=O)N(C)C[C@@H]1Oc2ncc(-c3ccc(OC)cc3)cc2C(=O)N([C@H](C)CO)C[C@H]1C	-	-	-
CC(C)C#Cc1cnc2c(c1)C(=O)N([C@H](C)CO)C[C@@H](C)[C@@H](CN(C)C(=O)Cc1ccccn1)O2	-	-	-
O=C(O)CCCCCCCCc1cn(CCc2c[nH]c3ccccc23)nn1	-	-	20.6
CC(=O)N1[C@H](C(=O)N2CCCCC2)[C@@H](CO)[C@@H]2Cn3c(ccc(-c4ccccc4)c3=O)[C@@H]21	-	-	20.1
OC[C@H]1[C@@H](c2ccc(-c3ccc(F)cc3)cc2)[C@@H]2CN(Cc3ccccn3)CCCCN12	-	-	29
C[C@@H]1CN([C@@H](C)CO)C(=O)c2cc(-c3cccnc3)cnc2O[C@@H]1CN(C)C(=O)c1ccccc1F	-	-	45.9
C[C@H]1CN([C@@H](C)CO)C(=O)c2cc(NC(=O)CCCCCC(=O)Nc3ccccc3N)ccc2O[C@H]1CN(C)C(=O)Nc1ccc(F)cc1	-	44	35
C[C@H]1CN([C@@H](C)CO)C(=O)CCCn2nncc2CO[C@H]1CN(C)CC1CCCCC1	-	-	-
C[C@@H]1CN([C@H](C)CO)S(=O)(=O)c2ccc(-c3cccc(F)c3)cc2O[C@H]1CN(C)S(=O)(=O)c1ccccc1	17	-	-
N#Cc1ccc(-c2ccc(C3[C@H]4CNC[C@@H]3N4C(=O)NC3CCCC3)cc2)cc1 (some centres not stated)	-	-	-
Cc1nc2nc(SCC(=O)NCCCN3CCCC3)nn2c(C)c1Cc1ccccc1Cl	-	.	-
O=C(C[C@H]1CC[C@H]2[C@@H](COC[C@H](O)CN2Cc2cc(F)cc(F)c2)O1)NCc1cccc(F)c1	-	-	-
O=C(OC(C(=O)NCc1ccccc1)c1ccco1)c1ccccc1 (configuration not stated)	-	.	38
SMILES	SIRT5 inh	E-sel inducer	DENV2 CPE
CC(=O)Nc1ccc(S(=O)(=O)Nc2nc3ccccc3nc2Nc2cccc(O)c2)cc1	-	-	-
CC(C)NC(=O)Nc1ccc2c(c1)C(=O)N([C@@H](C)CO)C[C@H](C)[C@H](CN(C)Cc1ccc(C(F)(F)F)cc1)OCCCC[C@@H](C)O2	-	.	-
C[C@H]1CN([C@@H](C)CO)C(=O)c2cc(C3=CCCCC3)cnc2O[C@H]1CN(C)C(=O)Nc1cccc(F)c1	-	-	-
C[C@H]1CN([C@@H](C)CO)C(=O)CCCn2cc(nn2)CO[C@H]1CN(C)Cc1ccccc1	25	-	-
O=C(CNC(=O)c1ccc(Cl)cc1Cl)OCc1nc2ccccc2s1	-	-	-
O=C(NC1CCC1)[C@H]1[C@H](CO)[C@H]2Cn3c(ccc(C4=CCCCC4)c3=O)[C@H]2N1C(=O)C1CCOCC1	-	-	64.5
CC(=O)NCC(=O)OCC(=O)Nc1nc(-c2ccccc2)cs1	.	.	-
O=C(Nc1cccc(S(=O)(=O)Nc2ccccc2F)c1)c1ccc2ccccc2n1	-	-	-
C[C@@H]1CN([C@H](C)CO)C(=O)Cc2cc(NS(=O)(=O)c3cccs3)ccc2O[C@@H]1CN(C)CC1CCCCC1	-	-	-
O=C(C1CCN(c2nnc(-n3cccc3)s2)CC1)N1CCCCC1	-	.	-
O=C(NC1CCC1)[C@@H]1[C@@H](CO)[C@@H]2Cn3c(ccc(C4=CCCC4)c3=O)[C@@H]2N1C(=O)C1CCC1	-	-	-
CC(=O)NNC(=O)CN1C(=O)/C(=C/c2ccccc2)SC1=S	-	-	-
COc1ccc(Cl)cc1C(=O)OCC(=O)N(C)CC(=O)Nc1ccc(F)cc1	-	-	-
C[C@@H]1CN([C@H](C)CO)C(=O)c2cc(-c3cccc(C(=O)N(C)C)c3)cnc2O[C@@H]1CN(C)C(=O)Cc1ccccn1	-	-	-
COc1cccc(-c2ccc([C@H]3[C@@H](CO)N4CCCCN(C(=O)c5ccc(F)cc5)C[C@H]34)cc2)c1	-	-	43
O=C(NC[C@@H]1N[C@@H](CO)[C@H]1c1ccccc1)C1CC1	-	-	-
O=C(C[C@@H]1C[C@H]2c3cc(NC(=O)c4ccc5c(c4)OCO5)ccc3O[C@H]2[C@@H](CO)O1)NCC1CC1	-	-	27
O=C(CCC(=O)OCc1ccc(Br)cc1)Nc1ccccc1	35	.	-
Cc1nc(NCCc2ccccc2)c2nnn(Cc3ccccc3Cl)c2n1	-	.	-
N#C[C@H]1[C@@H](c2ccc(C#CC3CCCC3)cc2)[C@H](CO)N1S(=O)(=O)c1ccccc1	-	-	21
CCCNC(=O)N(C)C[C@@H]1Oc2ncc(C#CC3CCCCC3)cc2C(=O)N([C@@H](C)CO)C[C@@H]1C	-	-	-
COc1ccc(C#Cc2cnc3c(c2)C(=O)N([C@H](C)CO)C[C@H](C)[C@H](CN(C)C(C)=O)O3)cc1	-	-	-
COCCN(C[C@@H]1[C@H](c2ccccc2)[C@@H](CO)N1C(C)=O)C(=O)c1ccncc1	-	-	-
CC(=O)N1CCCCN2[C@H](CO)[C@H](c3ccc(C#Cc4ccccc4F)cc3)[C@H]2C1	-	-	-
Cc1ccc2nc3c(c(Nc4ccc(O)cc4)c2c1)CCC3	-	.	-
SMILES	SIRT5 inh	E-sel inducer	DENV2 CPE
Cc1ccc(C(=O)NCC(=O)OCC(=O)c2cc(C)n(Cc3ccco3)c2C)cc1	-	-	-
O=C1NN(c2ccccc2)C(=O)/C1=C/c1ccc(-c2ccc(Cl)c(C(=O)O)c2)o1	-	-	-
COc1ccc(S(=O)(=O)N(C)C[C@@H]2Oc3ccc(NC(=O)CCCCCC(=O)Nc4ccccc4N)cc3C(=O)N([C@@H](C)CO)C[C@@H]2C)cc1	-	-	36
Cc1ccc([C@H]2C[C@H](n3cc(C4CC4)nn3)[C@@H](O)CN2Cc2cccs2)cc1	-	-	-
Cc1cc(C)cc(N2CC(O)Cn3c2nc2c3c(=O)[nH]c(=O)n2C)c1 (configuration not stated)	-	.	-
COc1ccc(/C=N/NC(=O)c2ccncc2)cc1Cn1nc([N+](=O)[O-])c(Br)c1C	19.8	.	-
CCN(CC)CCCNC(=O)c1cc2c(=O)n(CC)c3ccccc3c2s1	-	-	-
COC(=O)c1cn(C)c2ccc(S(=O)(=O)N(C)C3CCCCC3)cc2c1=O	-	-	-
O=S(=O)(c1ccccc1)N1CC[C@@H]2[C@H]1c1cc(C#CC3CCCCC3)ccc1N[C@@H]2CO	-	-	28
Cc1ccc(S(=O)(=O)Nc2ccc3c(c2)C(=O)N([C@@H](C)CO)C[C@H](C)[C@@H](CN(C)C(=O)Nc2ccccc2)OCCCC[C@H](C)O3)cc1	17	-	-
COc1ccc(CC(=O)N/N=C(\C)c2cccnc2)cc1OC	-	-	-
CN(CC(=O)Nc1ccc(OC(F)(F)F)cc1)C(=O)Cc1ccc2c(c1)CCC2	-	.	-
C[C@H]1CN([C@@H](C)CO)C(=O)c2cc(NC(=O)Nc3ccc(F)cc3)ccc2O[C@@H]1CN(C)C	-	-	26.2
COc1cc(NC(=O)c2nccnc2N)cc(C(=O)Nc2cccc(C(F)(F)F)c2)c1	-	-	-
COc1cc(OC)cc(-c2oc(=O)c3cc(OC)c(OC)cc3c2C#CCCO)c1	.	-	29.9
